Assay results as given in ChEMBL document CHEMBL1149070, “Isolation of antirhinoviral sesquiterpenes from ginger (Zingiber officinale)” (J Nat Prod, 1994).

How the values were obtained:
[1] = system: rhinovirus A1B; experiment: Antiviral activity against Rhinovirus 1B infected in human HeLa cells assessed as reduction in plaque formation per plate after 72 hrs; format: functional, organism-based, Human rhinovirus 1B; design: ED50: unit: ug/plate
Summary of the method: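 M-HeLa cells were seeded at 10⁶ per plate in MEM with 10% FCS and grown to confluence overnight. They were infected with RV1B at 100-200 pfu/plate for 1 h. Excess virus was replaced with an agarose overlay (MEM, FCS, tryptose broth) holding serial doubling dilutions from EtOH, final EtOH ≤1%. Plates ran 72 h at 33°, then were formol-saline fixed and methyl violet stained.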

[2] = system: HeLa; experiment: Cytotoxicity against human HeLa cells upto 20 ug/plate; format: cell-based
Summary of the method: (§1)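 Cytotoxicity was judged in the plaque-assay plates: confluent M-HeLa monolayers under agarose overlay with sample added from EtOH doubling dilutions (≤1% EtOH), 72 h at 33°, then formol-saline fixed and methyl violet stained. Monolayers were inspected for cell destruction, altered appearance or thinning relative to cell controls (no virus, no sample) and virus controls, up to the top plate concentration.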

[3] = system: HeLa; experiment: Cytotoxicity against human HeLa cells upto 1.35 ug/plate; format: cell-based; summary of the method: as §1

Row | IC50 ([1]; Rhinovirus A, HeLa, 72 h) | SMILES | ED50 [1] | Activity [2] | Activity [3]
1 | – | CC(C)=CCC[C@@H](C)c1ccc(C)cc1 | 20.4 µg | Non-toxic | –
2 | – | C=C(CCC=C(C)C)[C@H]1CC=C(C)CC1 | 14.3 µg | Non-toxic | –
3 | – | CC(C)=CCC[C@@H](C)[C@H]1C=CC(C)=CC1 | 1.9 µg | Non-toxic | –
4 | – | c1ccc(C2CCc3ccccc3O2)cc1 (stereo unspecified) [FLAVANE] | 0.27 µg | – | Non-toxic
5 | 440 nM | C=C1C=C[C@H]([C@H](C)CCC=C(C)C)CC1 | 0.9 µg | Non-toxic | –
